In ChEMBL document CHEMBL4043295, “Marbostat-100 Defines a New Class of Potent and Selective Antiinflammatory and Antirheumatic Histone Deacetylase 6 Inhibitors” (J Med Chem, 2018):
pKi: −log10 of the molar value. Activity calls are given as the source filed them. The rule behind the calls is not given here.

Tests used:
Histone deacetylase 8 = biological target: T1, Histone deacetylase 8 (Homo sapiens, UniProt Q9BY41); assay: Inhibition of recombinant human C-terminal His-tagged HDAC8 (1 to 377 residues) expressed in baculovirus-infected insect cells using RHK(Ac)K(Ac)AMC as substrate after 60 mins by fluorimeter
T1 sequence (Q9BY41 whole entry): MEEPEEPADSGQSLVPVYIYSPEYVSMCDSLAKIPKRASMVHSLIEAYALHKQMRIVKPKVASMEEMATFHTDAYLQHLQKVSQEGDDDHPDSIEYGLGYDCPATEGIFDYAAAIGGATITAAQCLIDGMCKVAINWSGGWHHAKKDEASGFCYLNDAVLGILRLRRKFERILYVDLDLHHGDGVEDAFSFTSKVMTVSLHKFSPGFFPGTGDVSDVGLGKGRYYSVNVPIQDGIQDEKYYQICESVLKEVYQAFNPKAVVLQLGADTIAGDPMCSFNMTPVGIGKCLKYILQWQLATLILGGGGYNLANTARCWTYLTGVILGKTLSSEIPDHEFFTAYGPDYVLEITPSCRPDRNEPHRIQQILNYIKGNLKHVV

Histone deacetylase 2 = Histone deacetylase 2 (Homo sapiens, UniProt Q92769); assay: Inhibition of full length recombinant human C-terminal GST-tagged HDAC2 expressed in baculovirus-infected insect cells using RHKK(Ac)AMC as substrate after 60 mins by fluorimeter
Sequence of Histone deacetylase 2 (Q92769 whole entry): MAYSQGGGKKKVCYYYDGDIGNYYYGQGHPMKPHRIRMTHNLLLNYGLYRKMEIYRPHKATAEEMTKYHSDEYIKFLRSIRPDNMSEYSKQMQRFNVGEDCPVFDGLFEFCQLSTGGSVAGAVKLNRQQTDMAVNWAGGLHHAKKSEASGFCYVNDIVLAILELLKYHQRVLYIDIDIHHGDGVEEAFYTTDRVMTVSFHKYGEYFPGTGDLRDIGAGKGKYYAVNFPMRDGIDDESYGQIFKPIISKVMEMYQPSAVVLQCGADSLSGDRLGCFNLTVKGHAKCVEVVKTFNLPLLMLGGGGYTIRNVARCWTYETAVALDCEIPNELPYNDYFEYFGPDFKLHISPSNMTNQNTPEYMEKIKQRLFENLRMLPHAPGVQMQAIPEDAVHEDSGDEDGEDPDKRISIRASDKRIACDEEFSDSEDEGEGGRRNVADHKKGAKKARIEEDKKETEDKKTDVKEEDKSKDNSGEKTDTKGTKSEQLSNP

[1] = biological target: T2, Protein deacetylase HDAC6 (Homo sapiens, UniProt Q9UBN7); assay: Inhibition of full length recombinant human N-terminal GST-tagged HDAC6 expressed in baculovirus-infected Sf9 insect cells using RHKK(Ac)AMC as substrate after 90 mins by fluorimeter
T2 sequence (Q9UBN7 whole entry): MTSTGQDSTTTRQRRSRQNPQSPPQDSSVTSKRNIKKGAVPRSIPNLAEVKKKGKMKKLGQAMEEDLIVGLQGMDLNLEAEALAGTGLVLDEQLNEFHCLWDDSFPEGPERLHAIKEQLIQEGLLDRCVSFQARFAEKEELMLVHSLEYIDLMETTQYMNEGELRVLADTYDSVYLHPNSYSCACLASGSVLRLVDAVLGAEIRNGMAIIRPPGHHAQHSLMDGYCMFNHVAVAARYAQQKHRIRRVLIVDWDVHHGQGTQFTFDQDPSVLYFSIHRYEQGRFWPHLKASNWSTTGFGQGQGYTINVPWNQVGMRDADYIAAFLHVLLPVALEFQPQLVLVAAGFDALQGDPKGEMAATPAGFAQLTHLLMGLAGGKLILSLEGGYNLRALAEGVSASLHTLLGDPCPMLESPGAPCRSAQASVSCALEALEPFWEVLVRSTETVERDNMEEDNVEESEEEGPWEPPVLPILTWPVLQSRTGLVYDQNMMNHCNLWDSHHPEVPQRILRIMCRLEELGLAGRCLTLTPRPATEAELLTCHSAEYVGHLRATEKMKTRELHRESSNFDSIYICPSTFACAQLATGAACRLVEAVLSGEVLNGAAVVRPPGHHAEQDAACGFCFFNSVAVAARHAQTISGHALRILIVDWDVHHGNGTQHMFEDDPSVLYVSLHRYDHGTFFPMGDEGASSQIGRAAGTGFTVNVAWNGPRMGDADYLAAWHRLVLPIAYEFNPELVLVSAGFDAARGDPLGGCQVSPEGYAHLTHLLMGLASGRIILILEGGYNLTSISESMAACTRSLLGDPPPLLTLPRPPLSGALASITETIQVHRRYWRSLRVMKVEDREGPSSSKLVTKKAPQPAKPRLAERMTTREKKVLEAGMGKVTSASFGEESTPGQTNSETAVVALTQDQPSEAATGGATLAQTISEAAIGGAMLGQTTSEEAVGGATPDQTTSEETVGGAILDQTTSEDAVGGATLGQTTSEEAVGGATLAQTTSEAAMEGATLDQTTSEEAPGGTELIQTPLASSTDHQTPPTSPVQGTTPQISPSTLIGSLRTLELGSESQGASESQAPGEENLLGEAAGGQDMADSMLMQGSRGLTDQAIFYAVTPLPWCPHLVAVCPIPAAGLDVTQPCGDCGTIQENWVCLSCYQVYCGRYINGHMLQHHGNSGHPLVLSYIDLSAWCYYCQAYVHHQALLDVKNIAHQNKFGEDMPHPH

[2] = biological target: T3, Protein deacetylase HDAC6 (Homo sapiens) (UniProt Q9UBN7); assay: Inhibition of HDAC6 in human MV4-11 cells assessed as induction of alpha-tubulin hyperacetylation after 24 hrs by Western blot method; type: cell-based
T3 sequence (whole entry): T2 sequence (Q9UBN7 whole entry)
In short: (§1)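 MV4-11 cells were exposed to the inhibitor, from 5 nM to 10 µM for 24 h or at 50 nM for 10 min to 48 h. Lysates were immunoblotted for acetylated tubulin, acetylated histone H3 and HDAC6. Acetyl-tubulin was quantified by densitometry normalised to HSP90. MS-275 at 5 µM for 24 h was the comparator. Blots are representative of at least two independent experiments.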

MV4-11 [3] = assay: Cell cycle arrest in human MV4-11 cells assessed as accumulation at sub-G1 phase at 30 to 50 nM after 24 hrs by propidium iodide staining-based flow cytometric method; type: functional
In short: (§2)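 Cells were stained with propidium iodide and analysed by flow cytometry for cell-cycle distribution and the subG1 fraction (fragmented DNA). Representative of at least two independent experiments.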

Homo sapiens = species: Homo sapiens; assay: Selectivity ratio of Ki for recombinant human C-terminal GST-tagged HDAC2 to Ki for full length recombinant human N-terminal GST-tagged HDAC6
In short: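 Recombinant human HDAC2 and HDAC6 enzymes, fluorescence-based activity assay. […] IC50s were curve-fitted from duplicate determinations. Ki was calculated from IC50 by the Cheng–Prusoff equation, and the ratio was taken from these Ki values. TSA served as internal standard.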

Jurkat = assay: Cell cycle arrest in human Jurkat cells at 5 uM after 24 hrs by propidium iodide staining-based flow cytometric method; type: functional
[4] = Inhibition of class 1 HDAC in human MV4-11 cells assessed as induction of histone hyperacetylation at 5 uM after 24 hrs by Western blot method; type: cell-based; in short: as §1
MV4-11 [5] = assay: Cell cycle arrest in human MV4-11 cells assessed as accumulation at sub-G1 phase at 5 uM after 24 hrs by propidium iodide staining-based flow cytometric method; type: functional; in short: as §2
PBMC = assay: Induction of apoptosis in human PBMC at 5 uM after 24 hrs by Annexin V/propidium iodide staining-based flow cytometric method; type: cell-based
HEL = assay: Cell cycle arrest in human HEL cells at 5 uM after 24 hrs by propidium iodide staining-based flow cytometric method; type: functional
Mus musculus [6] = assay: Toxicity in DBA/1J mouse collagen-induced arthritis model assessed as effect on red blood cell count at 42.3 mg/kg, ip administered every morning for 12 to 14 days measured post last dose relative to vehicle-treated control; type: organism-based; conditions: in vivo
Mus musculus [7] = assay: Toxicity in DBA/1J mouse collagen-induced arthritis model assessed as effect on white blood cell count at 42.3 mg/kg, ip administered every morning for 12 to 14 days measured post last dose relative to vehicle-treated control; type: organism-based; conditions: in vivo
Mus musculus [8] = assay: Toxicity in DBA/1J mouse collagen-induced arthritis model assessed as effect on hemoglobin concentration at 42.3 mg/kg, ip administered every morning for 12 to 14 days measured post last dose relative to vehicle-treated control; type: organism-based; conditions: in vivo
Mus musculus [9] = assay: Antiarthritic activity in DBA/1J mouse collagen-induced arthritis model assessed as decrease in ratio of articular bone surface to articular bone volume at 42.3 mg/kg, ip administered every morning for 12 to 14 days measured post last dose by microCT method relative to vehicle-treated control; type: functional, organism-based
Mus musculus [10] = assay: Antiarthritic activity in DBA/1J mouse collagen-induced arthritis model assessed as decrease in clinical scores at 42.3 mg/kg, ip administered every morning for 6 days measured post last dose; type: functional, organism-based
In short: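 Collagen type II-induced arthritis in mice, second experiment, treated at 42.3 mg/kg (equimolar dose) versus vehicle. Clinical arthritis scores were followed from the beginning of treatment.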

Mus musculus [11] = assay: Antiarthritic activity in DBA/1J mouse collagen-induced arthritis model assessed as reduction of articular bone erosion in arthritic hind paw at 42.3 mg/kg, ip administered every morning for 12 to 14 days measured post last dose by microCT method relative to vehicle-treated control; type: functional, organism-based

| SMILES | pKi (Histone deacetylase 8) | pKi (Histone deacetylase 2) | pKi [1] | alpha-tubulin hyperacetylation (active/not active) [2] | also measured |
| --- | --- | --- | --- | --- | --- |
| COc1ccc2c(c1)c1c(n2Cc2ccc(C(=O)NO)cc2)CN2CC1C(=O)N(C)C2 (centres undefined) | 6.52 | 6.43 | 9.80 | inactive | – |
| Cc1[nH]c2ccccc2c1CCNCc1ccc(/C=C/C(=O)NO)cc1 | – | – | – | – | Activity (MV4-11 [3]): Active |
| COc1ccc2c3c(n(Cc4ccc(C(=O)NO)cc4)c2c1)CN1CC3C(=O)N(C)C1=O (centres undefined) | 7.03 | 7.15 | 9.49 | Active | – |
| CN1C(=O)C2CN(Cc3c2c2cc(OCc4ccccc4)ccc2n3Cc2ccc(C(=O)NO)cc2)C1=O (centres undefined) | – | – | 10.10 | – | – |
| CN1C(=O)C2CN(Cc3c2c2ccccc2n3Cc2cccc(/C=C/C(=O)NO)c2)C1=O (centres undefined) | 7.88 | 6.11 | 7.14 | – | – |
| O=C(NO)c1ccc(Cn2c3c(c4ccccc42)CCN2C(=O)CCCC32)cc1 (centres undefined) | 5.78 | 5.14 | 7.52 | – | – |
| O=C(/C=C/c1ccc(Cn2c3c(c4ccccc42)CCN2C(=O)CCCC32)cc1)NO (centres undefined) | 6.14 | 6.63 | 7.85 | – | – |
| Nc1ccccc1NC(=O)c1ccc(CNC(=O)OCc2cccnc2)cc1 [ENTINOSTAT] | – | – | – | – | Activity (Jurkat): Active; inhibition (INH) [4]: Active; Activity (MV4-11 [5]): Active; Activity (PBMC): Toxic; Activity (HEL): Active |
| COc1ccc2c(c1)c1c(n2Cc2ccc(C(=O)NO)cc2)CN2CC1C(=O)N(C)C2=O (centres undefined) | 6.91 | 6.51 | 9.82 | Active | – |
| CN1C(=O)C2CN(Cc3c2c2cc(OCCN4CCOCC4)ccc2n3Cc2ccc(C(=O)NO)cc2)C1=O.Cl (centres undefined) | 6.14 | 6.50 | 9.32 | – | Activity (Mus musculus [6]): Non-Toxic; Activity (Mus musculus [7]): Non-Toxic; Activity (Mus musculus [8]): Non-Toxic; Activity (Mus musculus [9]): Active; Activity (Mus musculus [10]): Active; Activity (Mus musculus [11]): Active |

The next lines start with results.

| pKi (Histone deacetylase 8) | pKi (Histone deacetylase 2) | pKi [1] | alpha-tubulin hyperacetylation (active/not active) [2] | SMILES | also measured |
| --- | --- | --- | --- | --- | --- |
| 6.12 | 6.00 | 8.73 | – | CN1C(=O)C2c3c(n(Cc4ccc(C(=O)NO)cc4)c4ccccc34)CCN2C1=O (centres undefined) | – |
| < 4.40 | < 5.00 | < 4.70 | – | CN1C(=O)C2CN(Cc3c2c2ccccc2n3Cc2ccc(C(=O)O)cc2)C1=O (centres undefined) | – |
| 6.53 | 5.50 | 8.70 | – | CN1C(=O)[C@H]2CN(Cc3c2c2ccccc2n3Cc2ccc(C(=O)NO)cc2)C1=O | – |
| 5.81 | 5.21 | 8.19 | – | O=C(NO)c1ccc(Cn2c3c(c4ccccc42)C2CCN(C3)C2)cc1 (centres undefined) | Ratio Ki (Homo sapiens): 940 |
| 6.69 | 7.18 | 8.38 | – | CN1C(=O)C2CN(Cc3c2c2ccccc2n3Cc2ccc(/C=C/C(=O)NO)cc2)C1=O (centres undefined) | – |
| – | – | 9.38 | – | CN1C(=O)C2CN(Cc3c2c2cc(O)ccc2n3Cc2ccc(C(=O)NO)cc2)C1=O (centres undefined) | – |
| 7.39 | 6.33 | 9.35 | inactive | CN1C(=O)C2CN(Cc3c2c2ccccc2n3Cc2ccc(C(=O)NO)cc2)C1=S (centres undefined) | – |
| 6.15 | 6.03 | 9.06 | Active | CN1C(=O)N2Cc3c(c4ccccc4n3Cc3ccc(C(=O)NO)cc3)C(C2)C1=S (centres undefined) | – |
| – | – | 8.75 | – | CN1C(=O)C2CN(Cc3c2c2ccc4ccccc4c2n3Cc2ccc(C(=O)NO)cc2)C1=O (centres undefined) | – |
| 6.28 | 6.32 | 9.29 | Active | CN1CC2CN(Cc3c2c2ccccc2n3Cc2ccc(C(=O)NO)cc2)C1=O (centres undefined) | – |
| 6.00 | 5.28 | 9.15 | – | CN1C(=O)[C@@H]2CN(Cc3c2c2ccccc2n3Cc2ccc(C(=O)NO)cc2)C1=O | – |
| 6.37 | 5.87 | 9.64 | inactive | CN1CN2Cc3c(c4ccccc4n3Cc3ccc(C(=O)NO)cc3)C(C2)C1=O (centres undefined) | – |
